Assay results from ChEMBL document CHEMBL3102723, “Design, synthesis and anti-inflammatory evaluation of novel 5-benzylidene-3,4-dihalo-furan-2-one derivatives” (Eur J Med Chem, 2014).
Active and inactive are the calls of the source. The calls are words filed in the database; no cut-off is given here.

Columns and labels:
RAW264.7 [1] = test: Antiinflammatory activity in mouse RAW264.7 cells assessed as inhibition of LPS-induced nitric oxide release at 10 uM treated 2 hrs before LPS challenge measured after 48 hrs by Griess assay relative to control; format: functional
RAW264.7 [2] = test: Antiinflammatory activity in mouse RAW264.7 cells assessed as inhibition of LPS-induced IL-6 release at 10 uM treated 2 hrs before LPS challenge measured after 12 hrs by ELISA (reference value: 13.9 +/- 2.6 pg/ml); format: functional
RAW264.7 [3] = test: Antiinflammatory activity in mouse RAW264.7 cells assessed as inhibition of LPS-induced IL-6 release at 10 uM treated 2 hrs before LPS challenge measured by ELISA; format: functional, cell-based; settings: TDE = time-dependent effect
[4] = biological target: T1, Peroxisome proliferator-activated receptor gamma (Mus musculus) (UniProt P37238); test: Inhibition of PPARgamma in mouse RAW264.7 cells assessed as inhibition of LPS-induced p38 MAPK phosphorylation at 10 uM after 4 hrs by Western blot analysis; format: cell-based
T1 sequence (whole entry): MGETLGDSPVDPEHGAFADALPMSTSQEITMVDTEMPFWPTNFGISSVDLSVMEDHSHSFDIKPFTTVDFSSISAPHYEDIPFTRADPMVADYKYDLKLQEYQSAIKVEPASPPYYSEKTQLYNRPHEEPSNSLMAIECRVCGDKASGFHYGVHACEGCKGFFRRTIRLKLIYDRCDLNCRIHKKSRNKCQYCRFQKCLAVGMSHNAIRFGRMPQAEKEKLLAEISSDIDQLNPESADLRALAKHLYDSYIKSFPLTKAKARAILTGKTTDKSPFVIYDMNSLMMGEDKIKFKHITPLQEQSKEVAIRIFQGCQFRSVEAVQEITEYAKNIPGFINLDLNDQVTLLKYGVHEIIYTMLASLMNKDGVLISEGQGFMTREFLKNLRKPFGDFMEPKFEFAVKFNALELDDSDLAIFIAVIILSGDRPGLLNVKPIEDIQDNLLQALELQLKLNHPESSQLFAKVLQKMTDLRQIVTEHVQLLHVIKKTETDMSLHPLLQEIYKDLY
Outline: (§1)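 RAW264.7 cells at 2 × 10^6 per well, cultured 18 h, then given fresh medium with compounds plus 500 ng/mL LPS for 4 h, with GW9662 at 5 where included. Lysates clarified at 14,000 × g, protein by BCA, equal loads on SDS-PAGE. Blots blocked in 5% milk/TBST, primary antibodies 1:1000 overnight, secondary 1:1000 90 min, ECL detection. Means ± SD (n = 3).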

[5] = biological target: T1, Peroxisome proliferator-activated receptor gamma (Mus musculus); test: Inhibition of PPARgamma in mouse RAW264.7 cells assessed as inhibition of LPS-induced IkappaBalpha phosphorylation at 10 uM after 4 hrs by Western blot analysis; format: cell-based; outline: as §1
[6] = biological target: T1, Peroxisome proliferator-activated receptor gamma (Mus musculus); test: Inhibition of PPARgamma in mouse RAW264.7 cells assessed as inhibition of LPS-induced p38 MAPK phosphorylation at 10 uM after 4 hrs by Western blot analysis in presence of PPARgamma antagonist GW9662; format: cell-based; outline: as §1
[7] = Cytotoxicity against mouse RAW264.7 cells assessed as cell viability at 10 uM after 48 hrs by MTT assay relative to control; format: cell-based; settings: read-out: Activity
Outline: (§2)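 MTT assay. RAW264.7 cells at 4 × 10^3 cells/well, cultured 16 h, then exposed to compounds diluted in DMEM for 48 h. MTT (0.5 mg/mL) added for 4 h, formazan dissolved in DMSO, OD570 read. Viability = compound OD570/blank OD570 × 100%, with the medium-only blank set as 100%. Three independent experiments.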

[8] = biological target: T1, Peroxisome proliferator-activated receptor gamma (Mus musculus); test: Inhibition of PPARgamma in mouse RAW264.7 cells assessed as inhibition of LPS-induced ERK1/2 phosphorylation at 10 uM after 4 hrs by Western blot analysis in presence of PPARgamma antagonist GW9662; format: cell-based; outline: as §1
RAW264.7 [9] = test: Antiinflammatory activity in mouse RAW264.7 cells assessed as inhibition of LPS-induced IL-6 release at 10 uM treated 2 hrs before LPS challenge measured after 24 hrs by ELISA (reference value: 45.1 +/- 5.6 pg/ml); format: functional
RAW264.7 [10] = test: Antiinflammatory activity in mouse RAW264.7 cells assessed as inhibition of LPS-induced TNF-alpha release at 10 uM treated 2 hrs before LPS challenge measured after 24 hrs by ELISA (reference value: 38.3 +/- 3.3 pg/ml); format: functional
RAW264.7 [11] = test: Antiinflammatory activity in mouse RAW264.7 cells assessed as inhibition of LPS-induced IL-6 release at 10 uM treated 2 hrs before LPS challenge measured after 6 hrs by ELISA (reference value: 7.2 +/- 0.9 pg/ml); format: functional
RAW264.7 [12] = test: Antiinflammatory activity in mouse RAW264.7 cells assessed as inhibition of LPS-induced TNF-alpha release at 10 uM treated 2 hrs before LPS challenge measured after 12 hrs by ELISA (reference value: 11.8 +/- 1.2 pg/ml); format: functional
[13] = biological target: T1, Peroxisome proliferator-activated receptor gamma (Mus musculus); test: Inhibition of PPARgamma in mouse RAW264.7 cells assessed as inhibition of LPS-induced JNK phosphorylation at 10 uM after 4 hrs by Western blot analysis in presence of PPARgamma antagonist GW9662; format: cell-based; outline: as §1
[14] = biological target: T1, Peroxisome proliferator-activated receptor gamma (Mus musculus); test: Inhibition of PPARgamma in mouse RAW264.7 cells assessed as inhibition of LPS-induced NF-kappaB 65 phosphorylation at 10 uM after 4 hrs by Western blot analysis; format: cell-based; outline: as §1
[15] = biological target: T1, Peroxisome proliferator-activated receptor gamma (Mus musculus); test: Inhibition of PPARgamma in mouse RAW264.7 cells assessed as inhibition of LPS-induced ERK1/2 phosphorylation at 10 uM after 4 hrs by Western blot analysis; format: cell-based; outline: as §1
[16] = biological target: T1, Peroxisome proliferator-activated receptor gamma (Mus musculus); test: Inhibition of PPARgamma in mouse RAW264.7 cells assessed as inhibition of LPS-induced IkappaBalpha phosphorylation at 10 uM after 4 hrs by Western blot analysis in presence of PPARgamma antagonist GW9662; format: cell-based; outline: as §1
RAW264.7 [17] = test: Antiinflammatory activity in mouse RAW264.7 cells assessed as inhibition of LPS-induced TNF-alpha release at 10 uM treated 2 hrs before LPS challenge measured by ELISA; format: functional, cell-based; settings: TDE = time-dependent effect
[18] = biological target: T1, Peroxisome proliferator-activated receptor gamma (Mus musculus); test: Inhibition of PPARgamma in mouse RAW264.7 cells assessed as inhibition of LPS-induced NF-kappaB 65 phosphorylation at 10 uM after 4 hrs by Western blot analysis in presence of PPARgamma antagonist GW9662; format: cell-based; outline: as §1
[19] = biological target: T1, Peroxisome proliferator-activated receptor gamma (Mus musculus); test: Inhibition of PPARgamma in mouse RAW264.7 cells assessed as inhibition of LPS-induced JNK phosphorylation at 10 uM after 4 hrs by Western blot analysis; format: cell-based; outline: as §1
RAW264.7 [20] = test: Antiinflammatory activity in mouse RAW264.7 cells assessed as inhibition of LPS-induced TNF-alpha release at 10 uM treated 2 hrs before LPS challenge measured after 6 hrs by ELISA (reference value: 5.9 +/- 0.5 pg/ml); format: functional
[21] = Cytotoxicity against mouse RAW264.7 cells assessed as cell viability at 5 uM after 48 hrs by MTT assay relative to control; format: cell-based; settings: read-out: Activity; outline: as §2

With `COc1cc(/C=C2\OC(=O)C(Cl)=C2Cl)ccc1OCc1ccccn1` the inhibition at 10 µM (RAW264.7 [1]) was 36.4%.

Work on `COc1cc(/C=C2\OC(=O)C(Br)=C2Br)ccc1OCCc1ccccn1` yielded an inhibition at 10 µM (RAW264.7 [1]) of 54.7%.

With `CCc1ccc(CCOc2ccc(/C=C3\OC(=O)C(Br)=C3Br)cc2OC)nc1` the Activity (RAW264.7 [2]) was 2528.4 pg/mL, the inhibition (RAW264.7 [3]) was “tde” and the inhibition at 10 µM (RAW264.7 [1]) was 75.8%. The inhibition [4] was “Active”, the inhibition [5] was “Active” and the inhibition [6] was “inactive”. The viability at 48 h, 10 µM [7] was 98.1%, the inhibition [8] was “inactive” and the Activity (RAW264.7 [9]) was 6360 pg/mL. It also gave an Activity (RAW264.7 [10]) of 1110.5 pg/mL, an Activity (RAW264.7 [11]) of 1705.9 pg/mL and an Activity (RAW264.7 [12]) of 575.6 pg/mL. The inhibition [13] was “inactive”, the inhibition [14] was “Active” and the inhibition [15] was “Active”. The inhibition [16] was “inactive”, the inhibition (RAW264.7 [17]) was “tde” and the inhibition [18] was “inactive”. For the same compound, the inhibition [19] was “Active” and the Activity (RAW264.7 [20]) was 347.1 pg/mL.

`O=C(Nc1ccccc1)c1cc([N+](=O)[O-])ccc1Cl` gave a viability at 48 h, 5 µM [21] of 101%.

Compound `CCOc1cc(/C=C2\OC(=O)C(Cl)=C2Cl)ccc1OCCc1ccccn1` has an inhibition at 10 µM (RAW264.7 [1]) of 50.4%.

For `O=C1O/C(=C\c2ccc(OCc3ccccn3)cc2)C(Br)=C1Br`, the inhibition at 10 µM (RAW264.7 [1]) was 29.2%.

Work on `COc1cc(/C=C2\OC(=O)C(Cl)=C2Cl)ccc1OCCc1ccccn1` yielded an inhibition at 10 µM (RAW264.7 [1]) of 38.9%.

In the case of `CCc1ccc(CCOc2ccc(/C=C3\OC(=O)C(Br)=C3Br)cc2)nc1`, the inhibition at 10 µM (RAW264.7 [1]) is reported as 43.6%.

`COc1cc(/C=C2\SC(=O)NC2=O)ccc1OCc1nc(C)c(C)nc1C` gave an inhibition at 10 µM (RAW264.7 [1]) of 24.9%.

For `CCOc1cc(/C=C2\SC(=O)NC2=O)ccc1OCc1nc(C)c(C)nc1C`, the inhibition at 10 µM (RAW264.7 [1]) was 30.7%.

For `CN(CCOc1ccc(CC2SC(=O)NC2=O)cc1)c1ccccn1` (stereo not given) [ROSIGLITAZONE], the Activity (RAW264.7 [2]) was 3477.9 pg/mL, the inhibition (RAW264.7 [3]) was “tde” and the inhibition at 10 µM (RAW264.7 [1]) was 16.7%. For the same compound, the viability at 48 h, 10 µM [7] was 99.7%, the Activity (RAW264.7 [9]) was 8388.6 pg/mL and the Activity (RAW264.7 [10]) was 1293.8 pg/mL. The Activity (RAW264.7 [11]) was 2783.9 pg/mL, the Activity (RAW264.7 [12]) was 631.3 pg/mL and the inhibition (RAW264.7 [17]) was “tde”. It also gave an Activity (RAW264.7 [20]) of 416.9 pg/mL.

With `Cc1nc(C)c(COc2ccc(/C=C3\SC(=O)NC3=O)cc2)nc1C` the inhibition at 10 µM (RAW264.7 [1]) was 19.3%.
